Measured values reported in ChEMBL document CHEMBL2401669, “Discovery and structure-activity relationships of ent-Kaurene diterpenoids as potent and selective 11β-HSD1 inhibitors: potential impact in diabetes” (Eur J Med Chem, 2013).

Target: 11-beta-hydroxysteroid dehydrogenase 1 (Mus musculus) (UniProt P50172)
Experiment: Inhibition of mouse 11beta-HSD1 expressed in HEK293 cell microsomes assessed as inhibition of [3H]cortisone conversion to [3H]cortisol at 1 uM by scintillation proximity assay
Settings: Microsome
Method in brief: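 Primary single-concentration screen in the SPA. Mouse 11β-HSD1 HEK-293 stable-transfectant microsomes are incubated with NADPH and [3H]cortisone, and [3H]cortisol is captured by antibody-coupled protein A SPA beads. Inhibitory ratio is the average of two determinations, with deviation from the average of 10% of the average value.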

Chain of 11-beta-hydroxysteroid dehydrogenase 1 (Mus musculus) (P50172 whole entry, looked up): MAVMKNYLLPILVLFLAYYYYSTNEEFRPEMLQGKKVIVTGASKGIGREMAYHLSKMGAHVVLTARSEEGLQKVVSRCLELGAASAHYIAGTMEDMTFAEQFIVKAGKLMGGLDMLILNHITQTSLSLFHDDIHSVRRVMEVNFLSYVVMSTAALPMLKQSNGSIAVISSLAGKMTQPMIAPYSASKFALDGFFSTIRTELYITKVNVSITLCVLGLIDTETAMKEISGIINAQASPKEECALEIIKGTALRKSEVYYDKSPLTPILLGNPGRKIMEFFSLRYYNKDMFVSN

SMILES | inhibition [%]
C=C1C[C@@]23CC[C@@H]4[C@](C)(CF)CCC[C@@]4(C)[C@@H]2CC[C@H]1C3 | 37.7
C=C1C[C@@]23CC[C@H]4[C@@](C)(CCC[C@@]4(C)NC(=O)Nc4nccs4)[C@@H]2CC[C@H]1C3 | 18.2
C=C1[C@H]2C[C@H](OC(=O)c3ccc(N(C)C)cc3)[C@H]3[C@]4(C)CCC[C@@](C)(C(=O)O)[C@H]4CC[C@]3(C2)[C@@H]1O | 34
C=C1C(=O)[C@@]23CC[C@H]4[C@@](C)(CCC[C@@]4(C)C(=O)O)[C@@H]2[C@@H](O)C[C@H]1C3 | 25.3
C=C1[C@H]2CC[C@H]3[C@]4(C)CCC[C@@](C)(C(=O)O)[C@H]4CC[C@]3(C2)[C@@H]1F | 56
C=C1[C@H]2C[C@H](OC(=O)c3ccc(Br)cc3)[C@H]3[C@]4(C)CCC[C@@](C)(C(=O)O)[C@H]4CC[C@]3(C2)[C@@H]1O | 32.7
C=C1[C@H]2C[C@H](OC(=O)c3ccccc3)[C@H]3[C@]4(C)CCC[C@@](C)(C(=O)O)[C@H]4CC[C@]3(C2)[C@@H]1O | 21.3
C=C1C[C@@]23CC[C@H]4[C@@](C)(CCC[C@@]4(C)N=C=O)[C@@H]2CC[C@H]1C3 | 55.5
C=C1[C@@H](O)[C@@]23CC[C@H]4[C@@](C)(CCC[C@@]4(C)C(=O)O)[C@@H]2C=C[C@H]1C3 | 19.6
C=C1[C@H]2C[C@H](OC(=O)Nc3nccs3)[C@H]3[C@]4(C)CCC[C@@](C)(C(=O)O)[C@H]4CC[C@]3(C2)[C@@H]1O | 11.6
C[C@@]12CCC[C@@](C)(C(=O)O)[C@H]1CC[C@]13CC(=O)[C@@H](CC[C@H]12)C3 | 19.6
CC1(C)[C@@H](O)CC[C@]2(C)[C@H]3C(=O)C=C4[C@@H]5C[C@@](C)(C(=O)O)CC[C@]5(C)CC[C@@]4(C)[C@]3(C)CC[C@@H]12 | 96.7
C[C@H]1[C@H]2C[C@H](O)[C@H]3[C@]4(C)CCC[C@@](C)(C(=O)O)[C@H]4CC[C@]3(C2)[C@@H]1O | 11.6

Results, then the molecule that gave them:

inhibition [%] | SMILES
5.39 | C=C1[C@H]2C[C@H](O)[C@H]3[C@]4(C)CCC[C@@](C)(NC(=O)Nc5nccs5)[C@H]4CC[C@]3(C2)[C@@H]1O
12.7 | C=C1[C@H]2C[C@H](O)[C@H]3[C@]4(C)CCC[C@@](C)(NC(=O)N5CCNCC5)[C@H]4CC[C@]3(C2)[C@@H]1O
19.4 | C=C1[C@H]2C[C@H](O)[C@H]3[C@]4(C)CCC[C@@](C)(NC(=O)NC)[C@H]4CC[C@]3(C2)[C@@H]1O
3.69 | C=C1[C@H]2C[C@H](O)[C@H]3[C@]4(C)CCC[C@@](C)(NC(=O)Nc5ccc(C(F)(F)F)cc5)[C@H]4CC[C@]3(C2)[C@@H]1O
11.3 | C=C1[C@H]2C[C@H](O)[C@H]3[C@]4(C)CCC[C@@](C)(NC(=O)NC(C)(C)C)[C@H]4CC[C@]3(C2)[C@@H]1O
16.8 | C=C1[C@H]2C[C@H](O)[C@H]3[C@]4(C)CCC[C@@](C)(N=C=O)[C@H]4CC[C@]3(C2)[C@@H]1O
9.21 | C=C1[C@H]2C[C@H](O)[C@H]3[C@]4(C)CCC[C@@](C)(NC(=O)N5CCCC5)[C@H]4CC[C@]3(C2)[C@@H]1O
16.5 | C=C1[C@H]2C[C@H](O)[C@H]3[C@]4(C)CCC[C@@](C)(C(=O)O)[C@H]4CC[C@]3(C2)[C@@H]1O
35.2 | C=C1[C@H]2C[C@H](OC(=O)N3CCOCC3)[C@H]3[C@]4(C)CCC[C@@](C)(C(=O)O)[C@H]4CC[C@]3(C2)[C@@H]1O
27.3 | C=C1[C@H]2C[C@H](O)[C@H]3[C@]4(C)CCC[C@@](C)(CO)[C@H]4CC[C@]3(C2)[C@@H]1O
25.1 | C=C1[C@H]2C[C@H](O)[C@H]3[C@]4(C)CCC[C@@](C)(C(=O)OC)[C@H]4CC[C@]3(C2)[C@@H]1O
21.4 | C=C1[C@H]2C[C@H](O)[C@H]3[C@]4(C)CCC[C@@](C)(NC(=O)N5CCOCC5)[C@H]4CC[C@]3(C2)[C@@H]1O
16.1 | C=C1[C@H]2C[C@H](O)[C@H]3[C@]4(C)CCC[C@@](C)(NC(=O)N(C)OC)[C@H]4CC[C@]3(C2)[C@@H]1O
16.8 | C[C@@]12CCC[C@@](C)(C(=O)O)[C@H]1CC[C@@]13C[C@H](C[C@H](O)[C@@H]21)[C@]1(CO1)[C@H]3O
